# Compound activity from PubChem.
# KLF5 inh: suppresses KLF5 promoter-driven expression | DLD-1 KLF5 promoter-luciferase reporter, luminescence | inhibition, % at 5 µM | 290,000 compounds, 0.23% hits;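 active means inhibition above a per-plate limit of that plate's mean compound inhibition plus 3 SD, cut at about 60% in these data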;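 further: higher means less KLF5 promoter-driven luciferase light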
# BaF3 parental: counter-screen for JAK2V617F inhibitors: parental Ba/F3 viability inhibitors; CellTiter-Glo ATP luminescence; inhibition, % at 5.6 µM; 220,000 compounds, 1.1% hits; AID 1486;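 active means inhibition above a per-campaign cutoff, the mean inhibition of all tested compounds plus 3 SD, cut at about 27% in these data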
# MT stabilize HCS: stabilizes microtubules in HeLa cells; 200,000 compounds, 0.83% hits; AID 2205; % tubulin-high responders, % at 10 µM; HeLa tubulin immunostaining HCS, 24 h; share of cells brighter than vehicle mean+2SD;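 active means plate Z-score above 3 for both tubulin-high and condensed-nucleus cell shares, with cell loss under 80%, at 10 µM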;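 further: anti alpha tubulin signal scored within the nucleus-defined area of each cell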
# IEC-6 tox: IEC-6 cytotoxicity, counter-screen for KLF5 inhibitors. luminescence viability. inhibition, % at 5 µM. 290,000 compounds, 0.78% hits. AID 1825; in the data active means inhibition above about 22%
# Ba/F3 V617F tox: lowers viability of Ba/F3 cells expressing EpoR and JAK2V617F; ATP luminescence; inhibition, % at 5.6 µM; 220,000 compounds, 1.1% hits;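 active means inhibition above the campaign mean plus 3 SD over all tested compounds, cut at about 24% in these data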;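 further: cytokine-independent growth of Ba/F3 cells driven by EpoR plus mutant JAK2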
# bCat nuc transl: alters nuclear translocation of beta-catenin in HeLa cells; AID 1665; 190,000 compounds, 0.3% hits; immunofluorescence imaging; nuclear translocation activity, % at 5 µM;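 active means nuclear translocation activity above 50% at 5 µM, with a well cell count of 50 or more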;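 further: per-cell ratio of nuclear to cytoplasmic median beta-catenin stain intensity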
#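 assay system = human HeLa cells, endogenous beta-catenin | times = compound treatment 24 h, 37°C, 5% CO2 | detection = Anti-beta-catenin immunofluorescence on PFA-fixed, Triton-permeabilized cells, DAPI nuclei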
# Numbers stand for hits; . = inactive; / = no result shown. A selection: hits, their analogues and other compounds. The true share with any hit is near 2.1%.
SMILES,KLF5 inh,BaF3 parental,MT stabilize HCS,IEC-6 tox,Ba/F3 V617F tox,bCat nuc transl
CSCC[C@H](NC(=O)[C@H]1N2C(=O)c3ccccc3C2SC1(C)C)C(=O)NCc1ccncc1 (some centres undefined),.,/,/,.,/,/
COc1ccc(N(C)C(=O)c2ccc3nc(-c4ccccc4)c(-c4ccccc4)nc3c2)cc1,.,.,24.5,.,.,.
CN1/C(=C\C(=O)C[n+]2cccc(Br)c2)C(C)(C)c2ccccc21,.,67,.,.,66,.
COc1ccccc1NC(=O)Cn1nnc(C(=O)Nc2ccccc2)c1N,.,94,.,.,.,.
Cc1cc(/C=C2\SC(=S)NC2=O)c(C)n1-c1ccc(O)cc1,.,.,/,.,.,.
Cc1cc(/C=N/NC(=O)c2ccccc2F)c(C)n1-c1ccccc1,.,.,.,.,.,.
COc1ccc(OC)c(C2=NOC(C(=O)NCc3ccco3)C2)c1 (centres undefined),.,.,21.1,.,.,/
CCC(C)(CCNC(=O)Cc1ccccc1)c1ccccc1OC (centres undefined),.,/,/,.,/,/
COc1ccc(C)cc1NC(=O)c1nnn(Cc2cc(C)ccc2C)c1N,.,.,.,.,.,/
CCc1nnc(N/N=C/c2c(F)cccc2Cl)n1N,.,/,/,.,/,/
CCOCCCNC(=O)C(c1ccccc1)N(Cc1ccc2c(c1)OCO2)C(=O)c1ccccc1O (centres undefined),.,.,.,.,.,.
Cc1ccc(N2C(=O)c3cccc4c([N+](=O)[O-])ccc(c34)C2=O)c2cccnc12,.,.,/,.,.,52
O=C(NCCc1ccccc1)C1CCCN1C(=O)Nc1cccc(Cl)c1 (centres undefined),.,/,/,.,/,/
Cc1ccc(-c2csc(-c3c[nH]c4ccccc34)n2)c(C)c1,.,.,37,.,.,.
COc1ccc(OC)c(C(C)NC(=O)c2ccco2)c1 (centres undefined),.,.,25.9,.,.,.
CCOC(=O)C1CCN(C(=O)CCNC(=O)Cn2cnc3ccccc3c2=O)CC1,.,/,/,.,/,/
N#C[C@H]1[C@H](c2ccccc2)[C@](C#N)(C(=O)c2ccccc2)[C@@H]2C=Cc3ccccc3N21,.,.,25,.,.,78
C(=C\c1ccccc1)/CSc1nnc(-c2cnccn2)n1Cc1ccco1,.,.,.,.,.,56.4
CCOc1ccc(-n2c(-c3ccccc3)c[n+]3c2CCCCC3)cc1,.,70,.,.,89,.
COc1cc2c(cc1OC)C(C)N(C(=O)c1cccs1)CC2 (centres undefined),.,.,24,.,.,.
O=C(Nc1ccc(F)cc1)C1(S(=O)(=O)c2ccc(Cl)cc2)CC1,.,/,/,.,/,/
COc1cc2c(cc1OC)C(c1ccco1)CC(=O)N2 (centres undefined),.,.,.,.,.,.
Cc1ccc(C)c(NC(=O)c2cc([N+](=O)[O-])cc([N+](=O)[O-])c2)c1,.,/,/,.,/,/
O=C1CNC(=O)/C(=C/c2ccco2)N1,.,.,.,.,.,.
CN1/C(=C/C(=O)CSc2ccccc2C(=O)O)C(C)(C)c2ccccc21,.,.,/,.,.,.
SMILES,KLF5 inh,BaF3 parental,MT stabilize HCS,IEC-6 tox,Ba/F3 V617F tox,bCat nuc transl
CCOC(=O)CNC(=O)CSc1nc2c(C)cccc2cc1CC,.,.,.,.,.,.
COC(=O)C1CCN(C(=O)c2ccc(SC)cc2OC)CC1,.,.,.,.,.,.
CNC(=S)N1N=C(c2ccc(C)cc2)CC1c1ccc(OC)cc1 (centres undefined),.,.,.,.,.,.
CCN1C(=O)CS/C1=N\S(=O)(=O)c1ccc(Cl)cc1,.,.,.,.,.,.
COc1ccccc1N1CCN(C(=O)c2c(-c3ccccc3)noc2C)CC1,.,.,28,.,.,126
CC1CSc2n(-c3cccc(C(F)(F)F)c3)cc(-c3ccccc3)[n+]21 (centres undefined),.,84,.,.,56,.
CCOCc1[nH]c(=S)[nH]c(=O)c1Cc1ccc(OCC(C)C)cc1,.,.,.,.,.,.
Cc1ccccc1N1CCN(C2CCCN(C(=O)c3cc(CC(C)C)nn3C)C2)CC1 (centres undefined),.,/,/,.,/,/
C=CCNC(=O)C(=O)NCCOc1ccccc1Cl,.,.,23,.,.,.
O=C(N/N=C/C(Cl)=C/c1ccc([N+](=O)[O-])cc1)C(=O)Nc1cccc(C(=O)O)c1,.,.,/,.,.,.
Cc1cc2cc(CN(CC3CCCO3)C(=S)Nc3ccccc3)c(=O)[nH]c2cc1C (centres undefined),.,.,14,.,.,.
N#Cc1ccc(/C=N/N=C(N)N)cc1,.,.,.,.,.,.
Cc1ccc(C)c(OCC(=O)Nc2ccc3c(c2)OCO3)c1C,.,.,22.7,.,.,/
Cc1n(Cc2ccccc2)c2ccccc2[n+]1Cc1ccccc1,.,/,/,.,/,/
O=C(Nc1cccc(C(F)(F)F)c1)c1ccc2nc(-c3ccco3)c(-c3ccco3)nc2c1,.,49.1,.,.,.,.
CCOC(=O)c1c(C)[nH]c(C(=O)COC(=O)c2ccc(O)cc2)c1C,.,40,/,.,39,.
Cc1ccc(C2CC(C(F)(F)F)n3nc(C(=O)NCc4c(C)nn(C)c4C)c(Cl)c3N2)cc1 (centres undefined),.,55,.,.,44,.
CC(C)Cn1c(N)c(/C=N/NC(=O)c2ccc(Cl)cc2)c(=O)n(C)c1=O,.,/,/,.,/,/
C/[N+]([O-])=C\c1cccc(OCCN2CCN(c3ncc(C(F)(F)F)cc3Cl)CC2)c1,.,/,/,.,/,/
Cc1ccc(S(=O)(=O)/N=C2/C=C(Sc3ncn[nH]3)C(=O)c3ccccc32)c(C)c1,.,.,.,.,53.8,.
CCCCCN(C(=O)NC(=O)NC(C)CC)S(C)(=O)=O (centres undefined),.,89,.,.,.,.
Cn1c(Cl)c(C(=O)Nc2ccc(Cl)cc2)c2ccccc21,.,.,27.8,.,.,.
CCOc1cc(/C=N/NC(N)=S)cc(Br)c1OCc1ccccc1C,.,28,.,.,.,.
O=C(NCCCN1CCOCC1)c1cccc(S(=O)(=O)N2CCc3ccccc3C2)c1,.,.,63,.,.,.
CC(=O)N1/C(=C/c2ccc(N(C)C)cc2)C(=O)c2ccccc21,.,.,19.5,.,.,.
SMILES,KLF5 inh,BaF3 parental,MT stabilize HCS,IEC-6 tox,Ba/F3 V617F tox,bCat nuc transl
Nc1cc2c(cc1C(=O)c1cccc(Br)c1)OCCO2,.,.,16,.,.,.
Cc1ccccc1S(=O)(=O)Cc1ccc(C(=O)N2CCN(c3ccc(F)cc3)CC2)o1,.,.,.,.,.,.
CC(=O)N1c2ccc3ccccc3c2C2C=CCC2C1c1ccc(Br)cc1 (centres undefined),.,.,.,.,.,.
Cc1nc(=O)c(-c2ccccc2)c(C)n1CCCCCC(=O)O,.,.,.,.,.,/
C=CCO/N=C(/C)c1ccc(Oc2cnccn2)cc1,.,.,.,.,.,.
Oc1ccccc1-c1nnc(SCCN2CCOCC2)n1Cc1ccccc1,.,83,.,.,94,.
COCCCN=C1NN=C(c2cc(C)n(Cc3ccccc3Cl)c2C)CS1,.,.,14.6,.,.,75.6
Cc1ccccc1-n1cnc2cc(NCc3cccs3)ccc21,.,.,27,.,.,.
